Measured values from ChEMBL document CHEMBL1287760, “Optimization of purine-nitrile TbcatB inhibitors for use in vivo and evaluation of efficacy in murine models” (Bioorg Med Chem, 2010).
Values after ≈ are worked out from the molar mass of the structure shown. Active and inactive are the calls of the source. The rule behind the calls is not given here.

Experiments:
[1] = Half life in CD1 mouse plasma by UPLC-MS analysis; assay type: ADME, cell-free
Method in brief: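 Half-life in mouse plasma measured at 37 °C.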

[2] = Toxicity in human erythrocyte assessed as hemolysis at 10 uM after 5 hrs; assay type: cell-based; details: erythrocytes, read-out: Activity
Method in brief: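 Human erythrocytes washed three times after spinning whole blood at 1000g for 5 min. Test compound at 10 µM final, 2% hematocrit. PBS negative control; 0.4% saponin dilution series as standard. After centrifugation, supernatant absorbance read at 414 nm and % hemolysis taken from the calibration curve. Triplicate.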

[3] = Therapeutic index, ratio of EC50 for human cells to EC50 for Trypanosoma brucei; details: human cells versus Trypanosoma brucei, read-out: Ratio EC50
Method in brief: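 Index = EC50 against the most sensitive mammalian line (HEK 293, Hep G2, BJ, Raji) divided by EC50 against T.b. brucei.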

[4] = system: Trypanosoma brucei; test: Antitrypanosomal activity against Trypanosoma brucei after 48 hrs; assay type: functional, organism-based
[5] = Half life in CD1 mouse liver microsomes by UPLC-MS analysis; assay type: ADME, Microsome; details: for half-life: CD1, mouse, liver microsomes
Method in brief: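 CD-1 female mouse liver microsomes in 0.1 M potassium phosphate pH 7.4 with EDTA and NADPH-regenerating solutions, 37 °C, shaken. Samples at 0, 0.5, 1 and 2 h quenched with cold acetonitrile containing caffeine internal standard. UPLC–MS (SIR) read-out. Log peak-area ratio versus time gives slope; k = −2.303 × slope, t1/2 = 0.693/k.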

[6] = Aqueous solubility of compound in deionized water; assay type: physicochemical
Method in brief: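 Aqueous solubility measured in deionized water.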

[7] = system: Mus musculus; test: Stability of the compound in po dosed mouse blood; assay type: ADME, organism-based; details: in vivo
Method in brief: (§1)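 Oral gavage of compound suspensions to female Balb/c mice; blood sampled retro-orbitally at 1, 2 and 4 h (one sample per mouse) and by cardiac puncture at 48 h. Parent compound and metabolites measured by UPLC–MS; metabolite identity assigned by MS/MS against a synthesized standard.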

[8] = Chemical stability in phosphate buffered saline at pH 7.4 after 14 days; assay type: physicochemical; details: buffer, pH 7.4, 336 h
Method in brief: (§2)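 Stability in PBS (pH 3, 5 and 7.4) followed over 14 days for non-metabolic degradation.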

[9] = system: Raji; test: Cytotoxicity against human Raji cells after 72 hrs by alamar blue assay; assay type: cell-based
[10] = Chemical stability in dimethyl sulfoxide at pH 5 after 14 days; assay type: physicochemical; details: buffer, pH 5, 336 h
Method in brief: (§3)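 DMSO stability followed over 14 days for non-metabolic degradation.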

[11] = Chemical stability in phosphate buffered saline at pH 5 after 14 days; assay type: physicochemical; details: buffer, pH 5, 336 h; method in brief: as §2
[12] = system: BJ; test: Cytotoxicity against human BJ cells after 72 hrs by alamar blue assay; assay type: cell-based
[13] = Chemical stability in dimethyl sulfoxide at pH 7.4 after 14 days; assay type: physicochemical; details: buffer, pH 7.4, 336 h; method in brief: as §3
[14] = Chemical stability in phosphate buffered saline at pH 3 after 14 days; assay type: physicochemical; details: buffer, pH 3, 336 h; method in brief: as §2
[15] = system: HepG2; test: Cytotoxicity against human HepG2 cells after 72 hrs by alamar blue assay; assay type: cell-based; details: hepg2, 72 h
[16] = Chemical stability in dimethyl sulfoxide at pH 3 after 14 days; assay type: physicochemical; details: buffer, pH 3, 336 h; method in brief: as §3
[17] = system: HEK293; test: Cytotoxicity against human HEK293 cells after 72 hrs by alamar blue assay; assay type: cell-based; details: hek293, 72 h
[18] = Ratio of plasma concentration mouse at 200 mg/kg, po to EC50 for Trypanosoma brucei; assay type: ADME, organism-based; parameters: dose 200 mg/kg, route oral; details: in vivo
[19] = system: Mus musculus; test: Toxicity in mouse assessed as decreased movement at 2 to 8 mg/kg, iv measured after 30 seconds; assay type: organism-based; parameters: dose 2-8 mg/kg, route intravenous; details: in vivo, 0.5 min
Method in brief: (§4)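 Female Balb/c mice dosed by lateral tail-vein injection of solubilized compound at 2, 4 and 8 mg/kg (0.4–1.6 mg/ml solutions, 0.1 ml per 20 g). Observed by a modified Irwin functional observational battery (gait, alertness, respiration, piloerection, vasodilation, vocalization).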

[20] = Toxicity in po dosed mouse assessed as maximum tolerated dosage; assay type: organism-based; details: in vivo
Method in brief: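 Female balb/c mice, 10–12 weeks, housed individually. Oral gavage in a four-stage escalation: vehicle, then 50, 100 and 200 mg/kg. Some groups went on to 400 and 1000 mg/kg. Dose volume 0.1 ml per 20 g. Twelve mice per compound. A modified Irwin FOB was run for 15 min after each dose and at 1–48 h (gait, alertness, respiration, piloerection, vasodilation, vocalization). Necropsy, CBC and serum chemistry were done at 48 h.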

[21] = system: Trypanosoma brucei rhodesiense; test: Antitrypanosomal activity against Trypanosoma brucei rhodesiense STIB900 infected in NMRI mouse assessed as increase of mouse survival time at 50 to 200 mg/kg, po qd
[22] = system: Trypanosoma brucei; test: Antitrypanosomal activity against Trypanosoma brucei 221 infected in BALB/c mouse assessed as decrease of parasitemia at 200 mg/kg, po qd for 5 days measured on day 4; assay type: functional, organism-based; parameters: dose 200 mg/kg
Method in brief: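 Female Balb/C mice (10–12 weeks) infected ip on day 0 with ~800 T.b. brucei strain 221 (0.1 ml of 8 × 10³ parasites/ml in unsupplemented HMI-9; parasites grown to 10⁷/ml in supplemented HMI-9). Randomized to oral gavage of 200 mg/kg suspension or vehicle (20% ethanol/40% propylene glycol/10% PEG 400/30% PBS pH 7.4) on days 0–4. Parasitemia counted by hemocytometer in saphenous blood every third day from day 4.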

[23] = Drug level in mouse brain at 200 mg/kg, po after 24 hrs; details: read-out: Drug uptake
[24] = system: Mus musculus; test: Toxicity in mouse at 200 mg/kg, po qd for 10 days; assay type: organism-based; parameters: dose 200 mg/kg, route oral; details: in vivo, 240 h
Method in brief: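 Five female Balb/c mice given 200 mg/kg daily by oral gavage for 10 days and monitored to day 30. One mouse sent for CBC, serum chemistry and necropsy on day 10 and another on day 30. Functional observational battery used.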

[25] = Cmax in mouse brain at 200 mg/kg, po
[26] = system: Mus musculus; test: Toxicity in mouse assessed as transient darkening of the eyes at 2 to 8 mg/kg, iv measured immediately after dosing; assay type: organism-based; parameters: dose 2-8 mg/kg, route intravenous; details: in vivo; method in brief: as §4
[27] = system: Mus musculus; test: Toxicity in mouse assessed as transient darkening of the eyes at 2 to 8 mg/kg, iv measured after 30 seconds; assay type: organism-based; parameters: dose 2-8 mg/kg, route intravenous; details: in vivo, 0.5 min; method in brief: as §4
[28] = system: Trypanosoma brucei; test: Antitrypanosomal activity against Trypanosoma brucei 221 infected in BALB/c mouse assessed as increase of mouse survival days at 200 mg/kg, po qd for 5 days relative to control; assay type: functional
Method in brief: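 Female Balb/C mice (10–12 weeks) infected on day 0 by IP injection of ~800 T.b. brucei 221 parasites (cultured in HMI-9 with 10% FBS and 10% Serum Plus, diluted to 8 × 10³ parasites/ml, 0.1 ml). Oral gavage of 200 mg/kg on days 0–4 in 20% ethanol/40% propylene glycol/10% PEG 400/30% PBS pH 7.4; vehicle controls. Mice were randomly assigned to groups. Parasitemia was counted by hemocytometer every third day from day 4. Survival days were recorded.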

[29] = system: Trypanosoma brucei; test: Antitrypanosomal activity against Trypanosoma brucei 221 infected in BALB/c mouse assessed as decrease of parasitemia at 200 mg/kg, po qd for 5 days measured on day 6; assay type: functional, organism-based; parameters: dose 200 mg/kg
[30] = Cmax in mouse plasma at 200 mg/kg, ip; assay type: ADME, organism-based; parameters: dose 200 mg/kg, route intraperitoneal
[31] = system: Mus musculus; test: Toxicity in mouse assessed as decreased movement at 2 to 8 mg/kg, iv measured immediately after dosing; assay type: organism-based; parameters: dose 2-8 mg/kg, route intravenous; details: in vivo; method in brief: as §4
[32] = Cmax in mouse plasma at 200 mg/kg, po; assay type: ADME, organism-based; parameters: dose 200 mg/kg, route oral
Method in brief: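 Female Balb/c mice given oral gavage suspensions (20% ethanol/40% propylene glycol/10% PEG 400/30% PBS pH 7.4), 0.1 ml per 20 g, at 50–1000 mg/kg. Retro-orbital blood (0.1 ml, EDTA) taken from a different mouse at 1, 2, 4 h, some also at 8, 12, 24 h, plus a 48 h cardiac bleed. Plasma precipitated with 3 parts cold acetonitrile; concentration by UV/HPLC.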

[33] = Ratio of drug level in brain to plasma in mouse at 200 mg/kg, po after 24 hrs
[34] = Long term solid state stability of the compound at simulated tropical condition after 30 days; assay type: physicochemical; details: 720 h
[35] = Cmax in mouse plasma at 50 to 1000 mg/kg, po after 1 to 4 hrs
[36] = Ratio of plasma concentration mouse at 200 mg/kg, po to EC90 for Trypanosoma brucei; assay type: ADME, organism-based; parameters: dose 200 mg/kg, route oral; details: in vivo
[37] = Permeability of the compound assessed as ratio of compound in acceptor chamber to amount of compound in donor chamber at pH 7.4 by PAMPA assay; assay type: ADME
[38] = Permeability of the compound assessed as ratio of compound in acceptor chamber to amount of compound in donor chamber at pH 5 by PAMPA assay; assay type: ADME
[39] = Permeability of the compound assessed as ratio of compound in acceptor chamber to amount of compound in donor chamber at pH 3 by PAMPA assay; assay type: ADME
[40] = system: Mus musculus; test: Stability of the compound in po dosed mouse blood assessed as 5-(2-cyano-6-(3,4-dichlorobenzylamino)-9H-purin-9-yl)pentanoic acid level after 1 hr; assay type: ADME, organism-based; details: in vivo; method in brief: as §1

Row | Structure (SMILES) | half-life [1] [h] | hemolysis at 5 h, 10 µM [2] [%] | selectivity ratio [3] | EC50 [4] [nM] | half-life [5] [h] | solubility [6] [µM] | Stability [7] | Stability [8] | Activity [9] | Stability [10] | Stability [11] | Activity [12] | Stability [13] | Stability [14] | Activity [15] | Stability [16] | Activity [17] | further results
1 | CCCCn1cnc2c(NCc3ccc(Cl)c(Cl)c3)nc(C#N)nc21 | 247 | 0.9 | > 20 | 500 | 0.74 | 0.7 (≈ 0.263 µg/mL) |  |  |  |  |  |  |  |  |  |  |  | 
2 | Cc1cccc(C)c1-c1cccc(CNc2nc(C#N)nc3c2ncn3CCCO)c1 | 25.7 | 1.1 | > 20 | 270 | 0.43 | 1 (≈ 0.412 µg/mL) | Unstable | Stable | Non-toxic | Stable | Stable | Non-toxic | Stable | Stable | Non-toxic | Stable | Non-toxic | 
3 | N#Cc1nc(NCc2ccc(Cl)c(Cl)c2)c2ncn(CCCC(F)(F)F)c2n1 | 177 | 0.4 | > 20 | 530 |  | 0.3 (≈ 0.129 µg/mL) |  |  |  |  |  |  |  |  |  |  |  | Ratio [18]: 20; Activity [19]: Non-toxic; MTD [20]: 1000 mg/kg; Activity [21]: inactive; Activity [22]: inactive; concentration at 24 h [23]: 20 µM; Activity [24]: Non-toxic; Tmax [25]: 4 h; Activity [26]: Non-toxic; Activity [27]: Non-toxic; Survival [28]: 9.6 days; Activity [29]: inactive; Tmax [30]: 4 h; t1/2 ([5]; mouse, microsomes): Stable; Activity [31]: Non-toxic; Tmax [32]: 24 h; Kp at 24 h [33]: 2; Stability [34]: Stable; Cmax [35]: 6 µM; Ratio [36]: 10
4 | N#Cc1nc(NCc2ccc(Cl)c(Cl)c2)c2ncn(CCCCCO)c2n1 | 38.3 | 0.7 | > 20 | 380 | 1.08 | 16.1 (≈ 6.53 µg/mL) | Unstable | Stable | Non-toxic | Stable | Stable | Non-toxic | Stable | Stable | Non-toxic | Stable | Non-toxic | Ratio [37]: 1900; Ratio [38]: 1512; Ratio [39]: 960; Stability [40]: Unstable
